Data reported in ChEMBL document CHEMBL3091458, “Design, synthesis, and biological evaluation of 1,2,4-triazole bearing 5-substituted biphenyl-2-sulfonamide derivatives as potential antihypertensive candidates” (Bioorg Med Chem, 2013).
Blank lines part the entries; values can stand above or below the compound they belong to.

Tests used:
[1] = Displacement of [125I]-Ang-2 from AT2 receptor in porcine myometrial membranes after 1.5 hrs; assay type: cell membranes, Sus scrofa
Method in brief: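 Membranes were made from porcine uteri (myometrium). AT1 binding was blocked by adding losartan. [125I]Ang II binding ran in 50 mM Tris-HCl pH 7.4 with 100 mM NaCl, 10 mM MgCl2, 1 mM EDTA, 0.025% bacitracin and 0.2% BSA, at 25 °C for 1.5 h. Bound ligand was caught on GF/C filters, washed with cold Tris and gamma-counted. IC50 was the concentration displacing 50% of specific binding. Run in triplicate.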

[2] = Displacement of [125I]-Ang-2 from AT1 receptor in rat liver membranes after 1.5 hrs; assay type: cell membranes, Membrane
Rattus norvegicus [3] = assay: Toxicity in renal spontaneously hypertensive rat model assessed as reduction of heart rate at 20 mg/kg, po measured at 8 hrs by tail-cuff method relative to control; assay type: organism-based; design: dose 20 mg/kg, route oral; conditions: in vivo
Method in brief: (§1)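 Spontaneously hypertensive rats were dosed orally with the test agent at 20 mg/kg, with a saline-dosed control group. SAP, DAP, MAP and heart rate were recorded before dosing and at 1, 2, 4, 6 and 8 h after. Change was taken as the post-dose value minus the pre-dose value. Significance was judged against the control at p < 0.1 and p < 0.05.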

Rattus norvegicus [4] = assay: Toxicity in renal spontaneously hypertensive rat model assessed as reduction of heart rate at 20 mg/kg, po measured at 6 hrs by tail-cuff method relative to control; assay type: organism-based; design: dose 20 mg/kg, route oral; conditions: in vivo; method in brief: as §1
Rattus norvegicus [5] = assay: Toxicity in renal spontaneously hypertensive rat model assessed as reduction of heart rate at 20 mg/kg, po measured at 4 hrs by tail-cuff method relative to control; assay type: organism-based; design: dose 20 mg/kg, route oral; conditions: in vivo; method in brief: as §1
Rattus norvegicus [6] = assay: Toxicity in renal spontaneously hypertensive rat model assessed as reduction of heart rate at 20 mg/kg, po measured at 2 hrs by tail-cuff method relative to control; assay type: organism-based; design: dose 20 mg/kg, route oral; conditions: in vivo; method in brief: as §1
Rattus norvegicus [7] = assay: Toxicity in renal spontaneously hypertensive rat model assessed as reduction of heart rate at 20 mg/kg, po measured at 1 hr by tail-cuff method relative to control; assay type: organism-based; design: dose 20 mg/kg, route oral; conditions: in vivo; method in brief: as §1
Rattus norvegicus [8] = assay: Antihypertensive activity in renal spontaneously hypertensive rat model assessed as reduction of mean arterial pressure at 20 mg/kg, po measured at 6 hrs by tail-cuff method relative to control; assay type: functional, Artery; method in brief: as §1
Rattus norvegicus [9] = assay: Antihypertensive activity in renal spontaneously hypertensive rat model assessed as reduction of mean arterial pressure at 20 mg/kg, po measured at 4 hrs by tail-cuff method relative to control; assay type: functional, Artery; method in brief: as §1
Rattus norvegicus [10] = assay: Antihypertensive activity in renal spontaneously hypertensive rat model assessed as reduction of mean arterial pressure at 20 mg/kg, po measured at 1 hr by tail-cuff method relative to control; assay type: functional, Artery; method in brief: as §1
Rattus norvegicus [11] = assay: Antihypertensive activity in renal spontaneously hypertensive rat model assessed as reduction of diastolic arterial pressure at 20 mg/kg, po measured at 8 hrs by tail-cuff method relative to control; assay type: functional, Artery; method in brief: as §1
Rattus norvegicus [12] = assay: Antihypertensive activity in renal spontaneously hypertensive rat model assessed as reduction of diastolic arterial pressure at 20 mg/kg, po measured at 6 hrs by tail-cuff method relative to control; assay type: functional, Artery; method in brief: as §1
Rattus norvegicus [13] = assay: Antihypertensive activity in renal spontaneously hypertensive rat model assessed as reduction of diastolic arterial pressure at 20 mg/kg, po measured at 4 hrs by tail-cuff method relative to control; assay type: functional, Artery; method in brief: as §1
Rattus norvegicus [14] = assay: Antihypertensive activity in renal spontaneously hypertensive rat model assessed as reduction of diastolic arterial pressure at 20 mg/kg, po measured at 2 hrs by tail-cuff method relative to control; assay type: functional, Artery; method in brief: as §1
Rattus norvegicus [15] = assay: Antihypertensive activity in renal spontaneously hypertensive rat model assessed as reduction of diastolic arterial pressure at 20 mg/kg, po measured at 1 hr by tail-cuff method relative to control; assay type: functional, Artery; method in brief: as §1
Rattus norvegicus [16] = assay: Antihypertensive activity in renal spontaneously hypertensive rat model assessed as reduction of systolic arterial pressure at 20 mg/kg, po measured at 8 hrs by tail-cuff method relative to control; assay type: functional, Artery; method in brief: as §1
Rattus norvegicus [17] = assay: Antihypertensive activity in renal spontaneously hypertensive rat model assessed as reduction of systolic arterial pressure at 20 mg/kg, po measured at 6 hrs by tail-cuff method relative to control; assay type: functional, Artery; method in brief: as §1
Rattus norvegicus [18] = assay: Antihypertensive activity in renal spontaneously hypertensive rat model assessed as reduction of systolic arterial pressure at 20 mg/kg, po measured at 4 hrs by tail-cuff method relative to control; assay type: functional, Artery; method in brief: as §1
Rattus norvegicus [19] = assay: Antihypertensive activity in renal spontaneously hypertensive rat model assessed as reduction of systolic arterial pressure at 20 mg/kg, po measured at 2 hrs by tail-cuff method relative to control; assay type: functional, Artery; method in brief: as §1
Rattus norvegicus [20] = assay: Antihypertensive activity in renal spontaneously hypertensive rat model assessed as reduction of systolic arterial pressure at 20 mg/kg, po measured at 1 hr by tail-cuff method relative to control; assay type: functional, Artery; method in brief: as §1
Rattus norvegicus [21] = assay: Antihypertensive activity in renal spontaneously hypertensive rat model assessed as reduction of mean arterial pressure at 20 mg/kg, po measured at 8 hrs by tail-cuff method relative to control; assay type: functional, Artery; method in brief: as §1
Rattus norvegicus [22] = assay: Antihypertensive activity in renal spontaneously hypertensive rat model assessed as reduction of mean arterial pressure at 20 mg/kg, po measured at 2 hrs by tail-cuff method relative to control; assay type: functional, Artery; method in brief: as §1

- IC50 [1]: 29 nM
- IC50 [2]: > 10000 nM
Compound: Cc1cc(Cn2cnc3c2C[C@@H](C(=O)O)N(C(=O)C(c2ccccc2)c2ccccc2)C3)ccc1N(C)C

- IC50 [1]: 68 nM
- IC50 [2]: > 10000 nM
Compound: CCC(=O)NS(=O)(=O)c1ccc(CC(C)C)cc1-c1ccc(Cn2cncn2)cc1

- IC50 [1]: 31 nM
- IC50 [2]: > 10000 nM
Compound: CCCCC(=O)NS(=O)(=O)c1ccc(CC(C)C)cc1-c1ccc(Cn2cncn2)cc1

- IC50 [1]: > 10000 nM
- IC50 [2]: > 10000 nM
Compound: Cc1ccc(C(=O)NS(=O)(=O)c2ccc(CC(C)C)cc2-c2ccc(Cn3cncn3)cc2)cc1

- IC50 [1]: 10 nM
- IC50 [2]: > 10000 nM
Compound: CCOC(=O)NS(=O)(=O)c1ccc(CC(C)C)cc1-c1ccc(Cn2cncn2)cc1

- IC50 [1]: 55 nM
- IC50 [2]: > 10000 nM
Compound: CC(C)Cc1ccc(S(=O)(=O)NC(=O)OC(C)(C)C)c(-c2ccc(Cn3cncn3)cc2)c1

- IC50 [1]: 0.4 nM
- IC50 [2]: > 10000 nM
Compound: CCCCOC(=O)NS(=O)(=O)c1ccc(CC(C)C)cc1-c1ccc(Cn2cncn2)cc1
- Activity (Rattus norvegicus [3]): -14.33 bpm
- Activity (Rattus norvegicus [4]): -16.69 bpm
- Activity (Rattus norvegicus [5]): -14.53 bpm
- Activity (Rattus norvegicus [6]): -5.02 bpm
- Activity (Rattus norvegicus [7]): 7.25 bpm
- Activity (Rattus norvegicus [8]): -21.88 mmHg
- Activity (Rattus norvegicus [9]): -14.16 mmHg
- Activity (Rattus norvegicus [10]): 4.43 mmHg
- Activity (Rattus norvegicus [11]): -14.1 mmHg
- Activity (Rattus norvegicus [12]): -21.36 mmHg
- Activity (Rattus norvegicus [13]): -12.32 mmHg
- Activity (Rattus norvegicus [14]): -3.55 mmHg
- Activity (Rattus norvegicus [15]): 4.93 mmHg
- Activity (Rattus norvegicus [16]): -15.22 mmHg
- Activity (Rattus norvegicus [17]): -20.94 mmHg
- Activity (Rattus norvegicus [18]): -14.29 mmHg
- Activity (Rattus norvegicus [19]): -4.26 mmHg
- Activity (Rattus norvegicus [20]): -7.25 mmHg
- Activity (Rattus norvegicus [21]): -15.09 mmHg
- Activity (Rattus norvegicus [22]): -4.78 mmHg

- IC50 [1]: > 10000 nM
- IC50 [2]: > 10000 nM
Compound: CC(C)Cc1ccc(S(=O)(=O)NC(=O)OCc2ccccc2)c(-c2ccc(Cn3cncn3)cc2)c1

- IC50 [1]: 184 nM
- IC50 [2]: > 10000 nM
Compound: CCC(=O)NS(=O)(=O)c1ccc(OC)cc1-c1ccc(Cn2cncn2)cc1

- IC50 [1]: 99 nM
- IC50 [2]: > 10000 nM
Compound: CCCCC(=O)NS(=O)(=O)c1ccc(OC)cc1-c1ccc(Cn2cncn2)cc1

- IC50 [1]: 36 nM
- IC50 [2]: > 10000 nM
Compound: CCOC(=O)NS(=O)(=O)c1ccc(OC)cc1-c1ccc(Cn2cncn2)cc1

- IC50 [1]: 170 nM
- IC50 [2]: > 10000 nM
Compound: COc1ccc(S(=O)(=O)NC(=O)OC(C)(C)C)c(-c2ccc(Cn3cncn3)cc2)c1

- IC50 [1]: 5 nM
- IC50 [2]: > 10000 nM
Compound: CCCCOC(=O)NS(=O)(=O)c1ccc(OC)cc1-c1ccc(Cn2cncn2)cc1
- Activity (Rattus norvegicus [3]): -22.9 bpm
- Activity (Rattus norvegicus [4]): -14.47 bpm
- Activity (Rattus norvegicus [5]): -13.45 bpm
- Activity (Rattus norvegicus [6]): -7.64 bpm
- Activity (Rattus norvegicus [7]): 7.05 bpm
- Activity (Rattus norvegicus [8]): -17.08 mmHg
- Activity (Rattus norvegicus [9]): -10.15 mmHg
- Activity (Rattus norvegicus [10]): -4.09 mmHg
- Activity (Rattus norvegicus [11]): -13.1 mmHg
- Activity (Rattus norvegicus [12]): -17.36 mmHg
- Activity (Rattus norvegicus [13]): -10.32 mmHg
- Activity (Rattus norvegicus [14]): -5.06 mmHg
- Activity (Rattus norvegicus [15]): -4.21 mmHg
- Activity (Rattus norvegicus [16]): -10.1 mmHg
- Activity (Rattus norvegicus [17]): -18.94 mmHg
- Activity (Rattus norvegicus [18]): -10.71 mmHg
- Activity (Rattus norvegicus [19]): -4.26 mmHg
- Activity (Rattus norvegicus [20]): -3.41 mmHg
- Activity (Rattus norvegicus [21]): -12.19 mmHg
- Activity (Rattus norvegicus [22]): -5.62 mmHg

- IC50 [1]: > 10000 nM
- IC50 [2]: > 10000 nM
Compound: COc1ccc(S(=O)(=O)NC(=O)OCc2ccccc2)c(-c2ccc(Cn3cncn3)cc2)c1

- IC50 [1]: 223 nM
- IC50 [2]: > 10000 nM
Compound: CCC(=O)NS(=O)(=O)c1ccc(C)cc1-c1ccc(Cn2cncn2)cc1
